In ChEMBL document CHEMBL1141337, “The berkeleyacetals, three meroterpenes from a deep water acid mine waste Penicillium” (J Nat Prod, 2007):
Active and inactive are the calls of the source. The calls are words filed in the database; no cut-off is given here.

How the values were obtained:
[1] = biological target: Stromelysin-1 (Homo sapiens) (UniProt P08254); experiment: Inhibition of MMP3
Caspase-1 (Homo sapiens) = biological target: T1, Caspase-1 (Homo sapiens) (UniProt P29466); experiment: Inhibition of caspase 1
T1 sequence (whole entry): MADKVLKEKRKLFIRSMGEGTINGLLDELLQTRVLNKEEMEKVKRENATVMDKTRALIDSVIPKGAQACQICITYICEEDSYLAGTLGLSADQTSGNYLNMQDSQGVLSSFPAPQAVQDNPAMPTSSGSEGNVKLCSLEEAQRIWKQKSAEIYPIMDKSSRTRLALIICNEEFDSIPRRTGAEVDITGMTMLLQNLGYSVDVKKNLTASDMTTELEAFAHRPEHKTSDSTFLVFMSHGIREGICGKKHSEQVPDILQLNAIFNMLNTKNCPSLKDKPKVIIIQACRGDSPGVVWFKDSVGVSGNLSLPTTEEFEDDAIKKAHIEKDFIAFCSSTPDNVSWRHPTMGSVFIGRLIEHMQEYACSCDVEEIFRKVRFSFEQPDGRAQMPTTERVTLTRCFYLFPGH

NCI-H460 = experiment: Growth inhibition of human NCI-H460 cells; type: functional, cell-based
In short: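 Run by the NCI Developmental Therapeutics Program human cancer cell line screen in its single-dose–response format.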

Sequence of Stromelysin-1 (Homo sapiens) (P08254 100-477 limits assumed): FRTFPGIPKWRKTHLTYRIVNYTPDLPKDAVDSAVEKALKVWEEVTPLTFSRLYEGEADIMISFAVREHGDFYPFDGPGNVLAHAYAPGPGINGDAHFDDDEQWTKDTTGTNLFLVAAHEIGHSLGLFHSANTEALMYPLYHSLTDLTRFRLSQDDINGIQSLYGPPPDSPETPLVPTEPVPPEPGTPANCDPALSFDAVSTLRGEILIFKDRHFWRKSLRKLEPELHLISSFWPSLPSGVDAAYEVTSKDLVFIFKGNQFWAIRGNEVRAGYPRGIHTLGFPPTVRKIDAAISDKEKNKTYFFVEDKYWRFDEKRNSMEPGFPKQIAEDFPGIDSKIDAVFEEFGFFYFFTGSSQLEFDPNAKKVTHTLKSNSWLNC

Question: How did the Activity [1] turn out when `COC(=O)[C@]12C(=O)[C@H](C)O[C@@H]3OC(=O)[C@](C)(C[C@H]4[C@]5(CO5)C5=CC(=O)OC(C)(C)C5=CC[C@@]41C)[C@@H]32` was run?
Answer: Its Activity is “Active”.

Question: What about the Activity (Caspase-1 (Homo sapiens)) of the same compound?
Answer: The Activity was “Active”.

Question: How did the Activity [1] turn out when `C=C1[C@@]2(C)C[C@H]3[C@@]4(C)C(=CC[C@]3(C)[C@]1(C(=O)OC)C(=O)[C@@](C)(O)C2=O)C(C)(C)C(=O)C[C@H]4O` was run?
Answer: The Activity was “Active”.

Question: What about the Activity (Caspase-1 (Homo sapiens)) of the same compound?
Answer: Its Activity is “Active”.

Question: `C[C@@H]1O[C@@H]2OC(=O)[C@]3(C)C[C@@H]4[C@](C)(C(=O)C=C5C(=CC(=O)OC5(C)C)[C@@]45CO5)[C@H](C1=O)[C@H]23` was tested. Which Activity [1] did it give?
Answer: The Activity was “Active”.

Question: And the Activity (Caspase-1 (Homo sapiens))?
Answer: The Activity was “Active”.

Question: What about the Activity (NCI-H460) of the same compound?
Answer: Its Activity is “Active”.

Question: With `COC(=O)[C@]12C(=O)[C@H](C)O[C@@H]3OC(=O)[C@](C)(C[C@H]4C(C)=C5CC(=O)OC(C)(C)C5=CC[C@@]41C)[C@@H]32` as the compound, how does the Activity [1] read?
Answer: Its Activity is “Active”.

Question: And the Activity (Caspase-1 (Homo sapiens))?
Answer: Its Activity is “Active”.

Question: `C=C1[C@@]2(C)C[C@H]3C(C)=C4CC(=O)OC(C)(C)C4=CC[C@]3(C)[C@]1(C(=O)OC)C(=O)[C@@](C)(O)C2=O` was tested. Which Activity [1] did it give?
Answer: Its Activity is “Active”.

Question: And the Activity (Caspase-1 (Homo sapiens))?
Answer: The Activity was “Active”.

Question: And the Activity (NCI-H460)?
Answer: Its Activity is “Active”.
